What was measured:
[1] = species: Canis familiaris; assay: Effective dose required to increase myocardial contractility in dog.; assay type: functional; details: Canis lupus familiaris, Myocardium
Method in brief: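 Anesthetized mongrel dogs (either sex): pentobarbital 35 mg/kg iv, then 5 mg kg⁻¹ h⁻¹ infusion. After 30-min control, compound in saline or dilute HCl/NaOH diluted with saline given iv over 1 min, cumulative half-log doses (typically four to six), 10–30 min apart.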

[2] = molecular target: T1, cGMP-dependent 3',5'-cyclic phosphodiesterase (Homo sapiens, UniProt O00408); assay: Inhibition of cGMP PDE II enzyme in guinea pig at 1E-4M concentration; details: Cavia porcellus; target entry is the homologue from another species
[3] = molecular target: T1, cGMP-dependent 3',5'-cyclic phosphodiesterase; assay: Inhibition of cGMP PDE II enzyme in guinea pig at 1E-5M concentration; details: Cavia porcellus; target entry is the homologue from another species
[4] = molecular target: T1, cGMP-dependent 3',5'-cyclic phosphodiesterase; assay: Inhibitory concentration against cGMP PDE II enzyme in guinea pig; set-up: species or system Cavia porcellus; details: target entry is the homologue from another species
[5] = molecular target: T2, Phosphodiesterase 3 (Homo sapiens, UniProt Q14432+Q13370); assay: Inhibitory concentration against cAMP PDE III enzyme in guinea pig; assay type: protein assay, Cavia porcellus; details: target entry is the homologue from another species
[6] = molecular target: T2, Phosphodiesterase 3; assay: Inhibition of cAMP PDE III enzyme in guinea pig at 1E-4M concentration.; assay type: protein assay; details: Cavia porcellus; target entry is the homologue from another species
[7] = molecular target: T2, Phosphodiesterase 3; assay: Inhibition of cAMP PDE III enzyme in guinea pig at 1E-5M concentration; assay type: protein assay; details: Cavia porcellus; target entry is the homologue from another species
[8] = molecular target: T3, Phosphodiesterase 1 (Homo sapiens, UniProt P54750+Q01064+Q14123); assay: Inhibition of cAMP PDE I enzyme in guinea pig at 1E-4M concentration.; assay type: protein assay; details: Cavia porcellus; target entry is the homologue from another species
[9] = molecular target: T3, Phosphodiesterase 1; assay: Inhibition of cAMP PDE I enzyme in guinea pig at 1E-5M concentration; assay type: protein assay; details: Cavia porcellus; target entry is the homologue from another species
[10] = molecular target: T3, Phosphodiesterase 1; assay: Inhibition of cGMP PDE I enzyme in guinea pig at 1E-4M concentration; assay type: protein assay; details: Cavia porcellus; target entry is the homologue from another species
[11] = molecular target: T3, Phosphodiesterase 1; assay: Inhibition of cGMP PDE I enzyme in guinea pig at 1E-5M concentration; assay type: protein assay; details: Cavia porcellus; target entry is the homologue from another species
[12] = molecular target: T1, cGMP-dependent 3',5'-cyclic phosphodiesterase; assay: Inhibitory concentration against cAMP PDE II enzyme in guinea pig; set-up: species or system Cavia porcellus; details: target entry is the homologue from another species
[13] = molecular target: T1, cGMP-dependent 3',5'-cyclic phosphodiesterase; assay: Inhibition of cAMP PDE II enzyme in guinea pig at 1E-5M concentration; details: Cavia porcellus; target entry is the homologue from another species
[14] = Ratio of IC50 values for PDE III and PDE I.
[15] = Ratio of IC50 values for PDE III and PDE II.
[16] = molecular target: PDE I (Cavia porcellus); assay: Inhibitory concentration against cAMP PDE I enzyme in guinea pig
[17] = molecular target: PDE I (Cavia porcellus); assay: Inhibitory concentration against cGMP PDE I enzyme in guinea pig
[18] = tested on: PDE II (Cavia porcellus); assay: Inhibition of cAMP PDE II enzyme in guinea pig at 1E-4M concentration.

T1 sequence (O00408 whole entry): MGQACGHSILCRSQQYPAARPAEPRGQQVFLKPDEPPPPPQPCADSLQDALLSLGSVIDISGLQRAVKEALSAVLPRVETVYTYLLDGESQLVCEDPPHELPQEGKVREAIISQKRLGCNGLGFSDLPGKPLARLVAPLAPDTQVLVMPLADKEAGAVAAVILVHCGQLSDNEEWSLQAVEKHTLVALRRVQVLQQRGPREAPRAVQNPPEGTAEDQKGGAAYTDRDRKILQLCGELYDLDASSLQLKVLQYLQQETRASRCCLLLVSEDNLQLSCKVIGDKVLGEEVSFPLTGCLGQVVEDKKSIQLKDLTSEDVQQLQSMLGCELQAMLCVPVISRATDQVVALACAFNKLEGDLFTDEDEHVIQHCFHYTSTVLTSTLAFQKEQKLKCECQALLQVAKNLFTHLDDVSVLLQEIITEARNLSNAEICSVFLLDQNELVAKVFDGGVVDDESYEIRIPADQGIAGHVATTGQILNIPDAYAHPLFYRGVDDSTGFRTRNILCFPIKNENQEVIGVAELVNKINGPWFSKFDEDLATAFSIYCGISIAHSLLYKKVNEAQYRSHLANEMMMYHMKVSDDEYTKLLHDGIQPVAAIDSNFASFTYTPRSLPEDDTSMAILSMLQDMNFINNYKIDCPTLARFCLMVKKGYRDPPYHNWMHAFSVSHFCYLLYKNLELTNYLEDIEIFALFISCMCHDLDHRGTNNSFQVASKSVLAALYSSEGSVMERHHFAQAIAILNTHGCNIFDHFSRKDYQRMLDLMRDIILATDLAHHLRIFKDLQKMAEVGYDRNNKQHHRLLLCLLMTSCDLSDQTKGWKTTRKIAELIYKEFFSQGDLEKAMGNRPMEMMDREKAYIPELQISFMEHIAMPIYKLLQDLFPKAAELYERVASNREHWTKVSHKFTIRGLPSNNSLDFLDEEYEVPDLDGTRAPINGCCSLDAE

Row | Compound | ED50 [1] | inhibition [2] | inhibition [3] | IC50 [4] | IC50 [5] | inhibition [6] | inhibition [7] | inhibition [8] | inhibition [9] | inhibition [10] | inhibition [11] | IC50 [12] | inhibition [13] | Ratio [14] | Ratio [15] | IC50 [16] | IC50 [17] | inhibition [18]
1 | O=C1CCC(c2ccc(-n3cnc4ccccc43)cc2)=NN1 | 0.1 mg/kg | 70% | 24% | 34 µM | 1.2 µM | 88% | 66% | 25% | 9% | 36% | 9% | 42 µM | 24% | 4.3 | 28.5 | 280 µM | 220 µM | 67%
2 | Oc1ccc(-c2ccc(-n3cnc4c3CCCC4)cc2)nn1 | – | – | – | – | – | – | – | 52% | 30% | 56% | 27% | – | – | – | – | – | – | –
3 | CC1CC(=O)NN=C1c1ccc(-n2cnc3c2CCCC3)cc1 (stereo unspecified) [TETRAHYDROBENXIMIDAZOLE] | 0.025 mg/kg | 68% | 21% | 43 µM | 0.15 µM | 90% | 64% | 57% | 13% | 54% | 17% | 46 µM | 21% | 2 | 3.2 | 75 µM | 85 µM | 65%
4 | O=C1CCC(c2ccc(NC3=NCCS3)cc2)=NN1 | – | – | 33% | – | – | – | 58% | – | 18% | – | 20% | – | 31% | – | – | – | – | –
5 | O=C1CCC(c2ccc(-c3nn[nH]n3)cc2)=NN1 | – | – | 29% | – | – | – | 86% | – | 21% | – | 20% | – | 37% | – | – | – | – | –
6 | O=C1CCC(c2ccc(-n3cnc(CO)c3)cc2)=NN1 | 0.034 mg/kg | 23% | 5% | 350 µM | 4.1 µM | 68% | 59% | 9% | 1% | 9% | – | 480 µM | 6% | – | – | – | – | –
7 | NC(=O)c1cc(-c2ccc(-n3ccnc3)cc2)nnc1O | – | – | 15% | – | – | – | 24% | – | 11% | – | 16% | – | 18% | – | – | – | – | –
8 | CC1(C)CC(c2ccc(-n3ccnc3)cc2)=NNC1=O | – | – | 13% | – | – | – | 27% | – | 7% | – | 2% | – | 22% | – | – | – | – | –
9 | O=C1NN=C(c2ccc(-n3ccnc3)cc2)C2CCCCC12 (stereo unspecified) | 1 mg/kg | 44% | 8% | 130 µM | 220 µM | 34% | 8% | 22% | 1% | 16% | 2% | 150 µM | 14% | – | – | – | – | –
10 | O=C1CCC(c2cccc(-n3ccnc3)c2)=NN1 | 0.3 mg/kg | 28% | 10% | 340 µM | 40 µM | 65% | 28% | 9% | 6% | 8% | 3% | 330 µM | 10% | 43 | 121 | 930 µM | > 1000 µM | 21%
11 | CSc1nccn1-c1ccc(C2=NNC(=O)CC2)cc1 | – | – | 12% | – | – | – | 57% | – | 7% | – | 13% | – | 10% | – | – | – | – | –
12 | CCC1CC(=O)NN=C1c1ccc(-n2ccnc2)cc1 (stereo unspecified) | 1 mg/kg | 40% | 13% | 71 µM | 74 µM | 54% | 18% | 2% | 1% | 8% | 1% | 100 µM | 5% | – | 740 | > 1000 µM | > 1000 µM | 35%
13 | NNC(=O)c1cc(-c2ccc(-n3ccnc3)cc2)nnc1O | – | – | 12% | – | – | – | 21% | – | 6% | – | 4% | – | 20% | – | – | – | – | –
14 | CN1N=C(c2ccc(-n3ccnc3)cc2)CCC1=O | 1 mg/kg | 32% | 1% | 280 µM | 110 µM | 47% | 13% | 22% | 1% | 26% | 3% | 370 µM | 5% | – | 297 | > 1000 µM | > 1000 µM | 33%
15 | O=C1CCC(c2ccc(-n3cnc4c3CCCC4)cc2)=NN1 | 0.064 mg/kg | 69% | 22% | 39 µM | 1.1 µM | 87% | 60% | 38% | 8% | 37% | 7% | 49 µM | 20% | – | – | – | – | –
16 | O=C1CCC(c2ccc(-n3cccc3)cc2)=NN1 | – | – | 21% | – | – | – | 68% | – | 0% | – | 13% | – | 20% | – | – | – | – | –

Row | Compound | ED50 [1] | inhibition [2] | inhibition [3] | IC50 [4] | IC50 [5] | inhibition [6] | inhibition [7] | inhibition [8] | inhibition [9] | inhibition [10] | inhibition [11] | IC50 [12] | inhibition [13] | Ratio [14] | Ratio [15] | IC50 [16] | IC50 [17] | inhibition [18]
17 | Cc1cc(O)nnc1-c1ccc(-n2ccnc2)cc1 | 1.1 mg/kg | 39% | 8% | – | 50 µM | 64% | 26% | 24% | 0% | 14% | 4% | – | 4% | – | – | – | – | –
18 | O=C1CCC(c2ccc(NC3=NCCN3)cc2)=NN1 | – | – | 16% | – | – | – | 58% | – | 33% | – | 33% | – | 28% | – | – | – | – | –
19 | O=C1CCC(c2ccc(NC3=NCCO3)cc2)=NN1 | – | 31% | 4% | – | – | 68% | 54% | 26% | 3% | 12% | 6% | – | 9% | – | – | – | – | 36%
20 | Oc1ccc(-c2ccc(-c3ncc[nH]3)cc2)nn1 | 0.017 mg/kg | 41% | 7% | 180 µM | 12 µM | 69% | 51% | 18% | 8% | 23% | 10% | 190 µM | 10% | – | – | – | – | –
21 | O=C1CCC(c2ccc(-n3ccnc3)cc2)=NN1Cc1ccccc1 | – | 70% | 18% | – | – | 79% | 47% | 39% | 1% | 33% | 13% | – | 22% | – | – | – | – | 70%
22 | Cn1nc(-c2ccc(-n3ccnc3)cc2)ccc1=O | – | – | 12% | – | – | – | 20% | – | 1% | – | 9% | – | 16% | – | – | – | – | –
23 | O=C1CCC(c2ccc(-n3cnnc3)cc2)=NN1 | – | – | 21% | – | – | – | 70% | – | 29% | – | 20% | – | 25% | – | – | – | – | –
24 | Cc1csc(Nc2ccc(C3=NNC(=O)CC3)cc2)n1 | – | – | 23% | – | – | – | 58% | – | 7% | – | 2% | – | 23% | – | – | – | – | –
25 | CC(=O)OCCN1N=C(c2ccc(-n3ccnc3)cc2)CCC1=O | – | – | 11% | – | – | – | 16% | – | 1% | – | 5% | – | 23% | – | – | – | – | –
26 | O=C1CCC(c2ccc(-n3cccn3)cc2)=NN1 | – | – | 27% | – | – | – | – | – | 12% | – | 15% | – | 27% | – | – | – | – | –
27 | CC1(C)CC(=O)NN=C1c1ccc(-n2ccnc2)cc1 | – | – | 6% | – | – | – | 47% | – | 2% | – | 5% | – | 17% | – | – | – | – | –
28 | Cc1[nH]c(=O)c(C#N)cc1-c1ccncc1 [MILRINONE] | 0.037 mg/kg | – | – | – | – | – | – | – | – | – | – | – | – | – | – | – | – | –
29 | CCc1nc(C)c(Br)n1-c1ccc(-c2ccc(O)nn2)cc1 | – | – | – | – | – | – | – | 64% | 20% | – | – | – | – | – | – | – | – | –
30 | Cc1cc(=O)[nH]nc1-c1ccc(-n2ccnc2)cc1 | – | – | – | 170 µM | – | – | – | – | – | – | – | 210 µM | – | – | – | – | – | –
31 | CCc1nc(C)cn1-c1ccc(C2=NNC(=O)CC2)cc1 | 0.1 mg/kg | 44% | 9% | 92 µM | 3.5 µM | 76% | 59% | 51% | 9% | 53% | 7% | 170 µM | 14% | – | – | – | – | –
